Most compounds without a hit are left out; they make up all but 3.5% or so of the library.
RGS4 block: inhibitors of human RGS4; B-score at 10 µM; AID 463165; P49798; HEK293 M3R/RGS4 inducible, Fluo-4 calcium flux; active compounds read high; triggered by carbachol at its EC20; hit rate 0.45% among 310,000;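 active = B-score, a plate-corrected calcium signal, over three deviations above library mean, with baseline fluorescence within five deviations of library mean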;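 also: RGS4 expression induced by doxycycline in cells with stable M3 receptor; B-score is computed from the integrated fluorescence ratio over baseline after carbachol; higher B-score means a larger calcium signal and so more RGS4 inhibition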
MrgX1 PAM: human MrgX1 positive allosteric modulation, primary screen. Q96LB2. MrgX1-HEK293, Fluo-4 calcium flux, FDSS; active compounds read high. B-score at 10 µM. hit rate 0.63% among 310,000. AID 588675;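 active = plate-corrected calcium response at least 3 library SD above typical, normal starting fluorescence, not activating the receptor alone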;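 also: compound read alongside a low EC10 to EC30 dose of BAM8-22 agonist; peak minus trough fluorescence over baseline measured at the second addition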
Target sequence (Q96LB2 whole entry, looked up): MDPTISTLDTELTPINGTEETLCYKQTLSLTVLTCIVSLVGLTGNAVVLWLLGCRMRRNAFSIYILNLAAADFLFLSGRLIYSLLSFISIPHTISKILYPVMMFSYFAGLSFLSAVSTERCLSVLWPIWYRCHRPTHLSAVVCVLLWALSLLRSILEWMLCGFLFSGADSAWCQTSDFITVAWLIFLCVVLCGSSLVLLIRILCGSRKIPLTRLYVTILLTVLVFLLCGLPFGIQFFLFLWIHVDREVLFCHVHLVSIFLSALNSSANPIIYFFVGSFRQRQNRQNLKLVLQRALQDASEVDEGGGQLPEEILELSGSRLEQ
RGS4 pot: RGS4 potentiation or activation. HEK293 M3R/inducible RGS4, carbachol calcium flux Fluo4; active compounds read low. B-score at 10 µM. hit rate 0.92% among 310,000. AID 463111;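 active = B-score of the integrated calcium signal more than 4 SD below the library mean, with starting fluorescence not abnormally high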;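 also: negative B-score means reduced calcium response which marks RGS4 activation or potentiation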
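test system = M3R-expressing HEK293 line, RGS4 induced by doxycycline | probe or stimulus = carbachol at ECmax as muscarinic agonist stimulus | timing = dye loading 30 min 37 °C, buffer rest 30 min RT | signal = calcium dye Fluo4 fluorescence | evaluation = B score from integrated fluorescence ratio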
MrgX1 antag: blocks BAM8-22 activation of human MrgX1 receptor; Q96LB2; MRGX1-HEK293 calcium flux, Fluo-4, BAM8-22 antagonism; active compounds read low; B-score at 10 µM; hit rate 1.3% among 310,000; AID 588676;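 active = calcium-response B-score plate-corrected more than 3 library SD below zero, starting fluorescence within 5 deviations, no agonist response on first addition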;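 also: peak minus trough fluorescence over baseline after final BAM8-22 challenge near maximal dose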
MrgX1 ag: agonists of human MrgX1 receptor; Q96LB2; MrgX1-HEK293 cells, Fluo-4 calcium fluorescence, agonist mode; active compounds read high; B-score at 10 µM; hit rate 0.44% among 310,000; AID 588627;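 active = calcium response B-score plate-corrected fluorescence ratio at least 3 library SD, with starting fluorescence B-score inside 5 SD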
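Material: MrgX1-expressing HEK293 cells; input: 15,000 cells per well; doses: test compound given as first of three sequential additions; schedule: overnight plating before 1 h dye loading; technique: Fluo-4 NW calcium-flux fluorescence, kinetic read; evaluation: baseline-normalised fluorescence change ratio, B-scored; control set: plate-wise positive and negative controls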
RGS4 inh valid: validation of RGS4 inhibitors; shares compounds with RGS4 block; HEK293 M3R/RGS4, carbachol calcium Fluo-4 fluorescence; carbachol added at its EC20; 0 = buffer wells, 100 = carbachol control; calcium response, % at 10 µM; hit rate 65% among 1,700; AID 492999;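 active = duplicate-averaged calcium response above the buffer-only control mean plus 5 SD of those controls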;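 also: integrated fluorescence ratio F max minus min over baseline F0; higher response in RGS4-induced cells means RGS4 inhibition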
M3R Ca ctr: checks RGS4 inhibitor effects in non-induced HEK293 M3R cells; carbachol calcium Fluo-4; submaximal (EC20) carbachol stimulus; buffer wells 0%, carbachol control wells 100%; AID 493000; hit rate 20% among 1,900; activity (percent), % at 10 µM; shares compounds with RGS4 block; call rule not given here;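 also: RGS4 induction absent so cells express M3R without RGS4; higher means more calcium signal and flags a non-specific hit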
RGS4 inh ctr2: second counter-screen for RGS4 inhibitors: non-induced cells without carbachol. shares compounds with RGS4 block. HEK293 M3R/RGS4 non-induced, Fluo-4 calcium, no carbachol; normalised: buffer wells 0%, carbachol wells 100%. calcium response (agonist-mode artifact), % at 10 µM. hit rate 22% among 1,900. AID 493001;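 active = duplicate-averaged calcium rise in uninduced cells above buffer wells' mean plus 5 SD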
* = called active by the depositor; i = inactive; . = no result shown.

SMILES | RGS4 block | MrgX1 PAM | RGS4 pot | MrgX1 antag | MrgX1 ag | RGS4 inh valid | M3R Ca ctr | RGS4 inh ctr2
O=C(NCc1ccccc1)C1COc2ccccc2O1 (stereo unspecified) | i | i | i | i | i | . | . | .
CCN(CC)c1nc(N)c2c(N)nc3c(c2c1C#N)CC(c1ccccc1)O3 (stereo unspecified) | 5.3* | i | i | i | i | 18%* | i | i
CC(CN1CCOCC1)OC(=O)c1ccccc1Cl (stereo unspecified) | i | i | i | i | i | . | . | .
CCOc1ccc(N(CC)C(=O)Cc2c(C(=O)O)n(C)c3ccccc23)cc1 | i | i | i | i | i | . | . | .
Cc1cc(C)c2[nH]c(=O)c(C(c3nnnn3C(C)(C)C)N(Cc3ccco3)CC3CCCO3)cc2c1 (stereo unspecified) | i | i | i | i | i | i | i | i
CCOC(=O)c1ccc(COC(=O)c2ccc3c(c2)-c2ccccc2C3=O)cc1 | i | i | i | i | i | . | . | .
Cc1ccc(CSCc2ccc(C(=O)O)o2)cc1 | 5* | i | i | i | i | i | i | i
Cc1cc(C)n2nc(Sc3ncccc3[N+](=O)[O-])nc2n1 | 9.5* | i | i | i | i | 28%* | 34%* | i
CCCCC1=CC2=C(c3ccco3)C(=O)C(C)(OC(=O)c3ccc(OC)cc3)C(=O)C2=CN1c1ccccc1 (stereo unspecified) | i | i | i | i | i | . | i | i
CC1CCN(C(=O)c2cc3nc(-c4ccccc4)cc(-c4ccccc4)n3n2)CC1 | i | i | i | i | i | . | . | .
COc1ccc([N+](=O)[O-])cc1/C=N/Nc1nc(N2CCCCC2)nc(N2CCCCC2)n1 | 4.8* | i | i | i | i | 10%* | i | i
Cc1ccccc1N/N=C/c1sc(=O)n(Cc2cccc(C(=O)O)c2)c1Cl | i | i | i | i | i | . | . | .
Nc1nc(Cl)nc2c1ncn2[C@@H]1O[C@H](CO)[C@@H](O)[C@H]1O | 9.8* | i | i | i | i | 47%* | 78%* | i
Cc1ccc(-n2nc3c(c2NC(=O)c2cccs2)CS(=O)(=O)C3)cc1C | i | i | i | i | i | . | . | .
O=C(CNC(=S)NC(=O)c1ccccc1)c1ccccc1 | i | i | i | i | i | . | . | .
O=C(CCSc1ccccn1)c1ccccc1 | 5.7* | i | i | i | i | 5.0%* | 36%* | 18%*
O=C1/C(=C/c2cccnc2)Sc2ccccc21 | 7.9* | i | i | i | 47* | 42%* | 46%* | 32%*
C=CCNC(=O)COC(=O)c1nc2nccc(C)n2n1 | i | i | i | i | i | . | i | i
CC(C)CC(c1nnnn1C1CCCC1)N1CCC(C(N)=O)CC1 (stereo unspecified) | i | i | i | i | i | . | . | .
OC(c1cc(C(F)(F)F)nc2c(Cl)cc(Cl)cc12)C1CCCCN1 (stereo unspecified) | 13* | i | i | i | i | 24%* | i | 14%*
CC(=O)C1=C(c2ccccc2)NC(=O)NC1c1ccccc1 (stereo unspecified) | i | i | i | i | i | . | . | .
COc1ccc(CCNC(=O)/C=C/c2ccc3ccccc3n2)cc1OC | 13* | i | i | i | i | 34%* | 32%* | i
C/C(=N\N=C(/N)SC1CC(=O)N(c2ccc(Br)cc2)C1=O)c1cccs1 (stereo unspecified) | 11* | i | i | i | i | 37%* | 31%* | i
CCOC(=O)[C@@H]1[C@H]2COc3ccccc3[C@H]2N2C(=O)N(c3ccc(C)cc3)C(=O)[C@]12C | i | i | i | i | i | i | i | i

Source: PubChem BioAssay
